Measured values of several laboratories.
Lines come from different studies, so protocols differ.
Target: Cyclin-dependent kinase 9 (CDK9, Homo sapiens, UniProt P50750)

| Compound | read-out | technique | tested at | remaining binding |
| --- | --- | --- | --- | --- |
| Cc1cnc(Nc2ccc(C(=O)N3CCC(N4CCCC4)CC3)cc2)nc1-c1cc2ccccc2s1 | binding | competition with immobilised ligand | 1 µM | 82% |
| O=C(NCC1CCOCC1)c1n[nH]cc1NC(=O)c1c(F)cccc1F | binding | competition with immobilised ligand | 1 µM | 83% |
| O=C(O)[C@H]1[C@H](Cn2nnc3ccccc3c2=O)CC[C@@H]1C(=O)c1ccc(OCCC2CCOCC2)cc1 | cell-free assay | competition with immobilised ligand | 1 µM | 72% |
| CN(CCCC(F)(F)F)c1nccc(-c2cnn3ncccc23)n1 | binding | – | 1 µM | 100% |
| C[C@@H]1CN(c2ccc3ncc(-c4ccc5[nH]nc(C6CC6)c5c4)n3n2)C[C@H](C)O1 | binding | competition with immobilised ligand | 0.5 µM | 78% |
| Cc1nccc(COC(=O)N2C[C@@H]3[C@@H](CNC(=O)c4ccc5[nH]nnc5c4)[C@@H]3C2)n1 | cell-free assay | competition with immobilised ligand | 1 µM | 100% |
| C[C@@H](c1ccc(-n2cnc3c(N)ncnc32)cc1)N1CCc2nn(C)c(Cc3ccccc3)c2C1=O | binding | competition with immobilised ligand | 0.1 µM | 85% |
| O=C(c1ccc(Nc2ncc(Cl)c(-c3ccc(Cl)s3)n2)cc1)N1CCC(N2CCCC2)CC1 | binding | competition with immobilised ligand | 1 µM | 68% |
| C[C@@H](c1cccc(C#N)c1)n1cc(Cl)cc(C(N)=O)c1=N | cell-free assay | competition with immobilised ligand | 1 µM | 91% |
| CC1CCCN1c1nccc(-c2cnn3ncccc23)n1 (stereo not drawn) | binding | – | 1 µM | 100% |
| FC(F)(F)Oc1cccc(-c2cnc3ccc(-c4ccncc4)nn23)c1 | cell-free assay | competition with immobilised ligand | 5 µM | 89% |
| Nc1cnc(N2CCc3cc(S(=O)(=O)Nc4c(F)cc(Cl)cc4F)cc(N4CCCC4=O)c32)nc1 | cell-free assay | competition with immobilised ligand | 1 µM | 100% |
| c1cncc(-c2cccc(Nc3nccc(NC4CCCCC4)n3)c2)c1 | binding | competition with immobilised ligand | 10 µM | 63% |
| CO[C@H]1CC[C@H](CNc2ccc(S(=O)(=O)NC(=O)c3ccc(N4CCN(CC5=C(c6ccc(Cl)cc6)CC(C)(C)CC5)CC4)cc3Oc3cnc4[nH]ccc4c3)cc2[N+](=O)[O-])CC1 | cell-free assay | competition with immobilised ligand | 1 µM | 91% |
| CN(C)c1ncc(F)c(-c2cnn3ncccc23)n1 | binding | – | 1 µM | 100% |
| CC(C)(C)c1ccc(-c2nc(CBr)nn2-c2cccc(O)c2)cc1 | cell-free assay | competition with immobilised ligand | 10 µM | 91% |
| NS(=O)(=O)c1cc(NC(=O)C2(c3ccccc3Cl)CC2)ccc1Oc1cccc(Cl)c1 | cell-free assay | competition with immobilised ligand | 1 µM | 78% |
| COc1cnc(Nc2cccc(S(N)(=O)=O)c2)nc1N1CCN(c2ccccc2)C(=O)C1 | binding | competition with immobilised ligand | 1 µM | 100% |
| C[C@@H]1CCN(c2nccc(-c3cnn4ncccc34)n2)C1 | binding | – | 1 µM | 87% |
| O=C(NCCCN1CCOCC1)c1ccc(Nc2nccc(-c3cc4ccccc4s3)n2)cc1 | binding | competition with immobilised ligand | 1 µM | 52% |
| Cc1cnn2ncc(-c3ccnc(N(C)C)n3)c2c1 | binding | – | 1 µM | 91% |
| Cc1c(C(=O)O)cc(-c2ccc(C3CCNCC3)cc2)c2ccc(-c3ccc(C(F)(F)F)cc3)cc12 | binding | competition with immobilised ligand | 1 µM | 100% |
| N#Cc1ccccc1CSc1nnc2c(n1)[nH]c1ccccc12 | binding | competition with immobilised ligand | 10 µM | 84% |
| CN(C)c1nccc(-c2cnc3ncccn23)n1 | binding | – | 1 µM | 100% |
